Laboratory results reported in ChEMBL document CHEMBL4346653, “A2B Adenosine Receptor Antagonists with Picomolar Potency” (J Med Chem, 2019).
Converted amounts (≈) assume the structure as drawn.

Key:
[1] = Semi-thermodynamic solubility of the compound at 200 uM after 24 hrs by LC/MS-based shake-flask method; format: physicochemical; conditions: read-out: Therm_solubility
[2] = target: T1, Adenosine receptor A3 (Mus musculus, UniProt Q61618); assay: Displacement of [3H]NECA from recombinant mouse A3 adenosine receptor expressed in CHO cell membranes measured after 180 mins by liquid scintillation counting method
T1 sequence (Q61618 whole entry): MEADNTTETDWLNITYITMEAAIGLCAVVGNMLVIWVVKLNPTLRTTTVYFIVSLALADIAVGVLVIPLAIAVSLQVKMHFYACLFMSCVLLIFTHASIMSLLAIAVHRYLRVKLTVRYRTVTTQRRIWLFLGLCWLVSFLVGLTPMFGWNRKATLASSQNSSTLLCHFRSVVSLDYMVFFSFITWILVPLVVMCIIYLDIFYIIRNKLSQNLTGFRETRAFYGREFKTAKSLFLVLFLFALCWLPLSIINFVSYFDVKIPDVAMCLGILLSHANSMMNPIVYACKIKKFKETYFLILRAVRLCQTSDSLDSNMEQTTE

[3] = target: Adenosine receptor A2a (Mus musculus, UniProt Q60613); assay: Displacement of [3H]MSX-2 from recombinant mouse A2A adenosine receptor expressed in CHO cell membranes measured after 60 mins by liquid scintillation counting method
[4] = target: T2, Adenosine receptor A2b (Mus musculus, UniProt Q60614); assay: Displacement of [3H]PSB-603 from recombinant mouse A2B adenosine receptor expressed in CHO cell membranes measured after 75 mins by liquid scintillation counting method
T2 sequence (Q60614 whole entry): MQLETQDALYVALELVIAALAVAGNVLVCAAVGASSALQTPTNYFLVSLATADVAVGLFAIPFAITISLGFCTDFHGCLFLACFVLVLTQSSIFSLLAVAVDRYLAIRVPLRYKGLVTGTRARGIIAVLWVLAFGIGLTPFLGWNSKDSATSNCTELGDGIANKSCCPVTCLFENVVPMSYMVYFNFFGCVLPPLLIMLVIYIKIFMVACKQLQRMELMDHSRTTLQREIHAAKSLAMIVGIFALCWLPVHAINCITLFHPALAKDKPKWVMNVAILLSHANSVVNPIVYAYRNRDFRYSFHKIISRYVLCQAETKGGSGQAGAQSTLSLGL

[5] = target: T3, Adenosine receptor A3 (Rattus norvegicus, UniProt P28647); assay: Binding affinity to rat A3 adenosine receptor
T3 sequence (P28647 whole entry): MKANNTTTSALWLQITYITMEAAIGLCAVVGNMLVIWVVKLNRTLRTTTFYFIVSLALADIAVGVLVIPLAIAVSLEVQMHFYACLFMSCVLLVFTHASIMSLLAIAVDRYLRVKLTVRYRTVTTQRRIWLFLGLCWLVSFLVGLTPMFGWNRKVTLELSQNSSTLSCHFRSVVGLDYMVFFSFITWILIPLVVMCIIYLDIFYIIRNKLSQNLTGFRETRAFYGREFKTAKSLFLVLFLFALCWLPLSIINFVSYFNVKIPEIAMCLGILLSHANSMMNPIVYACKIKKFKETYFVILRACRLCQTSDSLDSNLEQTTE

[6] = target: T4, Adenosine receptor A2b (Rattus norvegicus, UniProt P29276); assay: Displacement of [3H]PSB-603 from recombinant rat A2B adenosine receptor expressed in CHO cell membranes measured after 75 mins by liquid scintillation counting method
T4 sequence (P29276 whole entry): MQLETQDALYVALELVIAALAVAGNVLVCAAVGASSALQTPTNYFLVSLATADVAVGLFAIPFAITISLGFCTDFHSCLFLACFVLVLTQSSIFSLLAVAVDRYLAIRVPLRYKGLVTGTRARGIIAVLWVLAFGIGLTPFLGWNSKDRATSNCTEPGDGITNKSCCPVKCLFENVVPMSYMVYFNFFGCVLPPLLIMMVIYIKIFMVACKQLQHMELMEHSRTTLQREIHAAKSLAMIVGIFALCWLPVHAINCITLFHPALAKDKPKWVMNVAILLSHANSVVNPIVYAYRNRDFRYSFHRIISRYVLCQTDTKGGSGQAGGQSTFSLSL

[7] = target: T5, Adenosine receptor A2a (Homo sapiens, UniProt P29274); assay: Displacement of [3H]MSX-2 from recombinant human A2A adenosine receptor expressed in CHO cell membranes measured after 60 mins by liquid scintillation counting method
Procedure, shortened: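 Human A2A receptor binding against [3H]MSX-2, n = 3. Ki values (± SEM, nM) come from concentration-inhibition curves. Some Ki values are marked as derived from an extrapolated curve.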

[8] = target: T6, Adenosine receptor A1 (Mus musculus, UniProt Q60612); assay: Displacement of [3H]DPCPX from recombinant mouse A1 adenosine receptor expressed in CHO cell membranes measured after 60 mins by liquid scintillation counting method
T6 sequence (Q60612 whole entry): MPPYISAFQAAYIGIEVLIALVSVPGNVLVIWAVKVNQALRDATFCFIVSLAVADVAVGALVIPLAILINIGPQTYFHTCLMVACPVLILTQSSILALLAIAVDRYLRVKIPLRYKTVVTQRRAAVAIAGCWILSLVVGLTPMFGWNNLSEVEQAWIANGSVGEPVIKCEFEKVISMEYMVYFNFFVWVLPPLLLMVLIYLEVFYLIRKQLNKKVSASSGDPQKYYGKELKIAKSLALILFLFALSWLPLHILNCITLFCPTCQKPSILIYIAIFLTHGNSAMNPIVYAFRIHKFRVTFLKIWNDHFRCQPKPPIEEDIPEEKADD

[9] = target: T6, Adenosine receptor A1; assay: Displacement of [3H]CCPA from recombinant mouse A1 adenosine receptor expressed in CHO cell membranes measured after 60 mins by liquid scintillation counting method
[10] = target: T7, Adenosine receptor A1 (Homo sapiens, UniProt P30542); assay: Displacement of [3H]DPCPX from recombinant human A1 adenosine receptor expressed in CHO cell membranes measured after 120 mins by topcount scintillation counting method
T7 sequence (P30542 whole entry): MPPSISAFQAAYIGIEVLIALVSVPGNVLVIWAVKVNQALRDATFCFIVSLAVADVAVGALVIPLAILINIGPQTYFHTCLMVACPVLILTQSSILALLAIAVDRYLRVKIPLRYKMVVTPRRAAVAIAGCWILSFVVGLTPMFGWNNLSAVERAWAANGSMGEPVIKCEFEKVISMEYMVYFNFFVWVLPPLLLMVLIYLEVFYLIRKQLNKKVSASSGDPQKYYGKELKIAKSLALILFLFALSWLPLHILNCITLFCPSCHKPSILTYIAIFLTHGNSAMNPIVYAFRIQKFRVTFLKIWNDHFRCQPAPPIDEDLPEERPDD

[11] = target: T8, Adenosine receptor A3 (Homo sapiens, UniProt P0DMS8); assay: Displacement of [3H]MRE3008-F20 from recombinant human A3 adenosine receptor expressed in CHO cell membranes measured after 120 mins by topcount scintillation counting method
T8 sequence (P0DMS8 whole entry): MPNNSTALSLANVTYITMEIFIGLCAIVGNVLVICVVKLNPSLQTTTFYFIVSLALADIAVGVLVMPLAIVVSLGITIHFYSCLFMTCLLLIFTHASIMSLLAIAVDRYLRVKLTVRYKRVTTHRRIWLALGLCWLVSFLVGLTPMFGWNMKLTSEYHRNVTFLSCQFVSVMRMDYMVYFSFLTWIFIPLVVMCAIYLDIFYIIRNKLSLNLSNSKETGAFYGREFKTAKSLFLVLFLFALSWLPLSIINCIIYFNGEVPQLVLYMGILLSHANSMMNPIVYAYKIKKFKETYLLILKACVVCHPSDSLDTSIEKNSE

[12] = target: T9, Adenosine receptor A2b (Homo sapiens, UniProt P29275); assay: Displacement of [3H]DPCPX from recombinant human A2B adenosine receptor expressed in HEK293 cell membranes measured after 60 mins by topcount scintillation counting method
T9 sequence (P29275 whole entry): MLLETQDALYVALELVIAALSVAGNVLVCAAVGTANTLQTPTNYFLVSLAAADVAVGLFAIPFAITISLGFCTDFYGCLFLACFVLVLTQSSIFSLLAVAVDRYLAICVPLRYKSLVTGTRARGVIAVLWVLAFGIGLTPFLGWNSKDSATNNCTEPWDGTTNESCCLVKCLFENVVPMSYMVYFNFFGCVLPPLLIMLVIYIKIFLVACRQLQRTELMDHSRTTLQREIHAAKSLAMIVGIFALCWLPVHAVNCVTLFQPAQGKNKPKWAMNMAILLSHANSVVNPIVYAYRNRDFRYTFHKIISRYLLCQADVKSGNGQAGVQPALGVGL

[13] = target: T5, Adenosine receptor A2a; assay: Displacement of [3H]ZM241385 from recombinant human A2A adenosine receptor expressed in CHO cell membranes measured after 60 mins by topcount scintillation counting method

Sequence of Adenosine receptor A2a (Mus musculus, UniProt Q60613) (Q60613 whole entry): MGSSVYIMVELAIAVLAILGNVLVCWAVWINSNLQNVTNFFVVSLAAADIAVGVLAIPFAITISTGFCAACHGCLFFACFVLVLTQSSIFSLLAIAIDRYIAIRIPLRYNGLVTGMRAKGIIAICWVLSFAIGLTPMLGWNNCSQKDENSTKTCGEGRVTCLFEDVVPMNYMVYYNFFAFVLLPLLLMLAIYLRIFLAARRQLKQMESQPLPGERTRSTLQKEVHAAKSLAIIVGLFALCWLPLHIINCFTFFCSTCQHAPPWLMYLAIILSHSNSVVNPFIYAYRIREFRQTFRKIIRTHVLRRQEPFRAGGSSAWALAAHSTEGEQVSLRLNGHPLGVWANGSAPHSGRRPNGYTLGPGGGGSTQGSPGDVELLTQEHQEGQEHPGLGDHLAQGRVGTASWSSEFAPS
T5 sequence (P29274 whole entry): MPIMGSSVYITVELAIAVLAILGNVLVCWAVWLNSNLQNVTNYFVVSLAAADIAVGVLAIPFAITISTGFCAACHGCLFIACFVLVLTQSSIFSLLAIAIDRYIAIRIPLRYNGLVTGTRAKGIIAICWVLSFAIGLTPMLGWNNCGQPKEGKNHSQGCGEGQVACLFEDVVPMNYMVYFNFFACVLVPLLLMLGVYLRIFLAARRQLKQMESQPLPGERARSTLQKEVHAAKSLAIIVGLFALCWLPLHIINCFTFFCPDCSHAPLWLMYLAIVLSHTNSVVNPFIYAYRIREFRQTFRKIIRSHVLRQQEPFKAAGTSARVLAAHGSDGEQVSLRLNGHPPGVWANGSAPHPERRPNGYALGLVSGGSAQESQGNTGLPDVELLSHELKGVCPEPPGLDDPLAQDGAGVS

Structure (SMILES)	solubility thermodynamic at 24 h, 200 µM [1] [µM]	Ki [2] [nM]	Ki [3] [nM]	Ki [4] [nM]	Ki [5] [nM]	further results
CCCn1c(=O)[nH]c2nc(-c3ccc(S(=O)(=O)O)cc3)[nH]c2c1=O	–	> 10000	> 10000	1940	> 10000	Ki [6]: 3140 nM; Ki [7]: 3790 nM; Ki [8]: 591 nM
CCCn1c(=O)c2[nH]c(-c3ccc(OCC(=O)Nc4ccc(C#N)cc4)cc3)nc2n(CCC)c1=O	–	> 10000	> 10000	3.12	> 10000	Ki [9]: 1.45 nM
O=C(Nc1nc2nn(CCCc3ccccc3)cc2c2nc(-c3ccco3)nn12)c1cccc2ccccc12	–	–	–	–	–	Ki [10]: 1100 nM; Ki [11]: 300 nM; Ki [12]: 20 nM; Ki [13]: 800 nM

Continued, in another order:

solubility thermodynamic at 24 h, 200 µM [1] [µM]	Ki [2] [nM]	Ki [3] [nM]	Ki [4] [nM]	Ki [5] [nM]	Structure (SMILES)	further results
3.2 (≈ 1.74 µg/mL)	–	–	–	–	CCCn1c(=O)[nH]c2nc(-c3ccc(S(=O)(=O)N4CCN(Cc5ccc(Cl)cc5)CC4)cc3)[nH]c2c1=O	–
3.2 (≈ 1.69 µg/mL)	–	–	–	–	CCCn1c(=O)[nH]c2nc(-c3ccc(S(=O)(=O)N4CCN(c5ccc(Cl)cc5)CC4)cc3)[nH]c2c1=O	–
